Source: PubChem (Sanford-Burnham Center for Chemical Genomics)
FLuc stim CS – firefly luciferase counter-screen for stimulation assays; P08659; ATPlite luciferase biochemical, luminescence, 10 min; 0 = ATP-free wells, 1 = DMSO control; activation factor at 10 µM; 200,000 tested, under 10 active; AID 1027;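 active = luciferase activation factor, scaled between plate controls, of at least 2 with compound at 10 µM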
Target sequence (P08659 whole entry, looked up): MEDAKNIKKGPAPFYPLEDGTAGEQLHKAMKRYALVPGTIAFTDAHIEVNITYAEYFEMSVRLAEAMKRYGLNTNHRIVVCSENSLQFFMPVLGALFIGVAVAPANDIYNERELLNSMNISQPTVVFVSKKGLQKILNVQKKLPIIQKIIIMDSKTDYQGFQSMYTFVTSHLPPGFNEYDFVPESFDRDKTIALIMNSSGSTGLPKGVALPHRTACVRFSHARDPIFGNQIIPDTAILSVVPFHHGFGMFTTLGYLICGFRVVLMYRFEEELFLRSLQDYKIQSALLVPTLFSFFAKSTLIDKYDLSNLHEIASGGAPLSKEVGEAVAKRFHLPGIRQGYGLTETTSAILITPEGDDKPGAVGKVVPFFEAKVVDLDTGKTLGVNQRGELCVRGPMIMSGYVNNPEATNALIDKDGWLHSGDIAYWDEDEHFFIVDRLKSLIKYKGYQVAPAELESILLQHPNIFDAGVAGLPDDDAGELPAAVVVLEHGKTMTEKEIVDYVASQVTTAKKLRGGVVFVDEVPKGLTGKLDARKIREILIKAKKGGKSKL
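System: cell-free luciferase reagent; medium: PBS as buffer for the ATP substrate; doses: test compounds dosed from 2 mM stocks in 100% DMSO; incubation: 10 min, room temperature; measured by: luminescence from luciferase reaction; read-out: luciferase activation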
PPC-1+TRAIL kill – compounds killing PPC-1 cancer cells with TRAIL present (potentiator screen, no TRAIL-free arm); cell killing (% activity), % at 4 µM or 5 µM; 220,000 compounds, 0.41% hits; AID 1443; PPC-1 cells + TRAIL, ATPLite viability luminescence;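 active = cell killing above 50% in the first pass at 4 µM, then a duplicate retest at 5 µM averaging 50% or more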
C8 TRAIL sens – sensitizes caspase-8 expressing cells to TRAIL; inhibition (viability loss, TRAIL sensitization), % at 10 µM; NB7+C8 cells + TRAIL, ATPlite viability luminescence; 360,000 compounds, 1% hits;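 active = compounds causing at least 50% loss of cell viability in the single-dose screen, relative to plate controls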
FLuc inh counter – inhibits firefly luciferase, flagging false hits in luciferase inhibition screens | 200,000 compounds, 1.5% hits | inhibition, % at 10 µM | ATPLite firefly luciferase biochemical luminescence, 10 min;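 active = inhibition above about 50% when tested at 10 µM, limit read from the data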
Each line names hits and unclear results; the compound was inactive in the other large screens. The list is not random: actives were taken first. Their share in the collection is about 1.6%.

N/C(=N\OC(=O)c1cccs1)c1cccnc1	none (no result: FLuc stim CS, PPC-1+TRAIL kill, FLuc inh counter)
COC(=O)c1ccccc1NC(=O)COC(=O)c1ccccc1N=Nc1ccc(N(C)C)cc1	none
Nc1nc2ccc(-c3nc4ccccc4o3)cc2s1	FLuc inh counter 58.4
O=C(Cc1ccc(Cl)cc1)N1CCN(c2ccc(F)cc2)CC1	none (no result: FLuc stim CS, PPC-1+TRAIL kill, FLuc inh counter)
CC(C)(C)c1ccc(-c2conc2N)cc1	FLuc inh counter 61.2
Cc1ccc2c(c1)COc1c3ccc(C(=O)N4CCCCC4)cc3nn1-2	none (no result: FLuc stim CS, FLuc inh counter)
CC[C@H](C)[C@@H]1NC(=O)[C@@H](CC(C)C)NC(=O)[C@H](C(C)C)NC(=O)[C@H]2CSSC[C@H](NC1=O)C(=O)N2	C8 TRAIL sens 93.7 (no result: FLuc stim CS, PPC-1+TRAIL kill, FLuc inh counter)
Cc1nn(-c2ccccc2)c(Cl)c1C(=O)N1CCN(c2ncnc3c2cnn3-c2ccccc2)CC1	C8 TRAIL sens 73
Cc1ccc2nc(Nc3nc(-c4ccccc4)cc(=O)[nH]3)nc(C)c2c1	none
O=C(CSCc1ccccc1)N=Nc1c(O)[nH]c2ccccc12	none
Cc1ccccc1OCC(=O)N/N=C/c1ccccn1	none
CC(OC(=O)C1CC(=O)N(Cc2ccccc2)C1)C(=O)Nc1ccc(F)cc1Cl (configuration not stated)	none (no result: FLuc stim CS, PPC-1+TRAIL kill, FLuc inh counter)
CC1CCC(C(C)C)C(OC(=O)Cn2c(-c3ccc(F)cc3)[n+](C)c3ccccc32)C1 (configuration not stated)	none
CN1C(=O)/C(=C2\SC(=S)N(C(CCC(=O)O)C(=O)O)C2=O)c2ccccc21 (configuration not stated)	none
c1c2c(cc3sc(N4CCOCC4)nc13)OCO2	FLuc inh counter 56.4
NC(=O)c1c(NC(=O)c2ccc([N+](=O)[O-])o2)sc2c1CCCC2	none (no result: FLuc stim CS, PPC-1+TRAIL kill, FLuc inh counter)
Cn1c(=S)[nH]c2sc3c(c2c1=O)CCC(C(C)(C)C)C3 (configuration not stated)	C8 TRAIL sens 53 (no result: FLuc stim CS, PPC-1+TRAIL kill, FLuc inh counter)
CCOC(=O)c1[nH]c2ccc(F)cc2c1NC(=O)c1ccccc1C(=O)O	none (no result: FLuc stim CS, PPC-1+TRAIL kill, FLuc inh counter)
N/C(=N\OC(=O)c1ccc(Br)cc1)c1ccncc1	FLuc inh counter 67.6
O=[N+]([O-])c1cc2oc3c(c2c(C=NCc2ccccc2)c1O)CCCC3	none
O=C(CSc1nnc(CNC(=O)c2ccccc2F)o1)Nc1cccc(C(F)(F)F)c1	none (no result: FLuc stim CS, PPC-1+TRAIL kill, FLuc inh counter)
O=C(/C=C/c1ccc(Cl)c([N+](=O)[O-])c1)Nc1cccnc1	none
CCN(CC)CCCNc1oc(-c2cccc(Cl)c2)nc1C#N	none
Cc1ccc(-n2nc3ccc(N)cc3n2)cc1	FLuc inh counter 76
COc1cccc(-c2nnc(N)o2)c1	none (no result: FLuc stim CS, FLuc inh counter)
COC(=O)C1Sc2[nH]c(=O)sc2C(c2ccc(Cl)cc2)C1C(=O)OC (configuration not stated)	none
Nc1ccc(Cn2ccc3c4c(N)nc(N)nc4ccc32)cc1	C8 TRAIL sens 73.9 (no result: FLuc stim CS, PPC-1+TRAIL kill, FLuc inh counter)
N#C/C(=C/c1ccc2c(c1)OCO2)C(=O)Nc1ccc(O)cc1	FLuc inh counter 60
O=c1cc(-c2ccccc2)nc2cc(-c3ccc(F)cc3)[nH]n12	C8 TRAIL sens 55.7 (no result: FLuc stim CS, PPC-1+TRAIL kill, FLuc inh counter)
CCOc1ccc(C(=O)Nc2ccc3c(c2)OCCO3)cc1OC	FLuc inh counter 59.8
c1ccc2c(c1)Cn1c-2nc2ccccc21	FLuc inh counter 64
NCc1ccc(-c2nc3ccccc3o2)cc1	none (no result: C8 TRAIL sens)
Cc1ccc(C2(C)NC(=O)N(CC(=O)Nc3cc(S(=O)(=O)N4CCOCC4)ccc3OC(C)C)C2=O)cc1 (configuration not stated)	none (no result: FLuc stim CS, PPC-1+TRAIL kill, FLuc inh counter)
COc1ccc(/C=C/C(=O)NC(=S)N2CCN(C)CC2)cc1	none
O=C(Nc1cc(S(=O)(=O)N2CCOCC2)ccc1N1CCOCC1)c1ccc([N+](=O)[O-])s1	C8 TRAIL sens 53 (no result: FLuc stim CS, PPC-1+TRAIL kill, FLuc inh counter)
CCOP(=O)(OCC)C(NC(=O)Nc1ccc(Cl)c(Cl)c1)c1ccccc1 (configuration not stated)	none
O=C(Nc1ccc(-c2nc3ccccc3o2)cc1)C1CCCO1 (configuration not stated)	C8 TRAIL sens 59, FLuc inh counter 78
CCN(CC)C(=O)c1nn(-c2ccccc2)c2c1C1CCC2(C)C1(C)C (configuration not stated)	C8 TRAIL sens 51.0
CCC1CCCCN1S(=O)(=O)c1ccc(NC(=O)c2ccncc2)cc1 (configuration not stated)	none (no result: FLuc stim CS, PPC-1+TRAIL kill, FLuc inh counter)
CC1CN(c2ccc(S(=O)(=O)N3CCCC3)cn2)CC(C)O1 (configuration not stated)	none (no result: FLuc stim CS, FLuc inh counter)
N/C(Cc1ccc(Cl)c(Cl)c1)=N\OC(=O)c1cccs1	C8 TRAIL sens 64
CCCC[n+]1ccn(C2=C([O-])c3ccccc3C(=O)/C2=N\S(=O)(=O)c2ccccc2)c1	C8 TRAIL sens 51
COC(=O)Cc1c(C)nc2nc(-c3ccc(Cl)cc3)[nH]n2c1=O	FLuc inh counter 58
CCOC(=O)CSC1=C(C#N)C(c2ccc(OC)cc2)C2=C(CC(C)(C)CC2=O)N1 (configuration not stated)	none
COC(=O)c1ccc(C(=O)OC)c(NC(=O)CSCc2ccc(Cl)cc2)c1	none
Cc1cc(O)cc2c1C(c1ccc(F)cc1)CC1(CC(C)(C)NC(=S)N1)O2 (configuration not stated)	none
COc1ccccc1OCC(=O)Nc1ccccn1	FLuc inh counter 71.0
C=CCN1C(=O)C(=Cc2ccc3c(c2)CCC3)SC1=S	C8 TRAIL sens 91.6 (no result: FLuc stim CS, PPC-1+TRAIL kill, FLuc inh counter)
CC1=NNC(=O)/C1=C\c1cn(-c2ccccc2)nc1-c1ccc(F)cc1	C8 TRAIL sens 86.0
